# Most compounds without a hit are left out; they make up all but 1.9% or so of the library.
# core dimer inh: inhibitors of HCV core protein dimerization, primary screen, biochemical, TR-FRET, high-throughput. TR-FRET GST/Flag-core106 dimerization, 1536-well. inhibition, % at 5 µM. 300,000 compounds, 0.33% hits. AID 1899, 2009;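 active = inhibition above the mean of all tested compounds plus 3 SD, set per screening campaign, cut at about 45% in these data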
#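 System: GST/Flag-tagged HCV core106 proteins. Incubation: compound-protein-antibody incubation 4 h at 22.5 °C. Technique: HTRF with 340 nm excitation, 617/671 nm emission. Medium: KF-containing HEPES buffer, pH 7.45, DTT, CHAPS, BSA. Read-out: inhibition (%) from 671 over 617 nm ratio. Also added: Eu(K)-anti-GST 90 ng/mL plus XL665-anti-Flag 1 µg/mL.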
# NadD inh: inhibitors of S. aureus NadD, primary screen, biochemical, colorimetric, uHTS | Nicotinate-nucleotide adenylyltransferase NadD (Staphylococcus aureus N315) | purified NadD enzyme, colorimetric absorbance read-out | inhibition, % at 20 µM | 360,000 compounds, 0.78% hits | AID 602399, 2012; in the data active = inhibition above about 26%
# Rce1 inh: yeast Rce1p protease inhibitors, primary screen, biochemical, fluorescence, cell-free homogeneous; 290,000 compounds, 0.27% hits; yeast membranes, quenched prenylated peptide cleavage fluorescence; CAAX prenyl protease 2 (Saccharomyces cerevisiae (strain ATCC 204508 / S288c)), Q03530; calls only;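 active = fall in fluorescence gain of 50% or more versus controls, with final raw signal at or below 3038400; inconclusive = same 50% fall but final raw signal above 3038400; inactive = fall in fluorescence gain under 50%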
# Target sequence (Q03530 whole entry, looked up): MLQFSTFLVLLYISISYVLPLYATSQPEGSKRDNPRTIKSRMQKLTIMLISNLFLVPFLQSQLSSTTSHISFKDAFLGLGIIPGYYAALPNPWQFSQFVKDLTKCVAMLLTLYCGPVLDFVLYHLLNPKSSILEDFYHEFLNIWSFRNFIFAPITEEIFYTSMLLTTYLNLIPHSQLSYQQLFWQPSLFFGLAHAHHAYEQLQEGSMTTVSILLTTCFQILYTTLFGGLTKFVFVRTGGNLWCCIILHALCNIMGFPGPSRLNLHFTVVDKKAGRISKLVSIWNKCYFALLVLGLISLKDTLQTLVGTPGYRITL
# TbMetRS inhib: T. brucei MetRS inhibitors, primary screen, biochemical, luminescence. purified T. brucei MetRS, ATP depletion, Kinase-Glo luminescence. inhibition, % at 11.9 µM. 360,000 compounds, 0.4% hits. AID 624268, 2012;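 active = inhibition above a per-plate cutoff of the control wells' mean inhibition plus 3 SD, cut at about 5.5% in these data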
#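 Assay system: T. brucei methionyl-tRNA synthetase, purified | Medium: HEPES buffer with MgCl2, KCl, DTT, spermine, BSA, pyrophosphatase | Compound: 11.9 µM single point | Incubation: 15 min enzyme-compound preincubation, 2 h reaction, 10 min detection, 25 °C | Measured by: Kinase-Glo luciferase luminescence reporting remaining unconsumed ATP | Measure: % inhibition normalized to control-well medians | Replication: Singlicate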
# Pemphigus Ab inh: inhibitors of pemphigus antibody binding to DSG3, primary screen, biochemical, bead-based, flow cytometry, scFv-GFP. DSG3-coupled beads, scFv-anti-DSG3-GFP binding; hits give low values. binding (percent of control), % at 10 µM. 310,000 compounds, 0.48% hits;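 active = binding more than 3 SD below its plate's average and above zero; inconclusive = below that plate limit but binding exactly zero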;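 note: hits lower antibody fragment binding to DSG3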
# Hits are given with their value; . = inactive; ? = inconclusive; / = not tested or not shown; + = active, no number.
SMILES,core dimer inh,NadD inh,Rce1 inh,TbMetRS inhib,Pemphigus Ab inh
CC1(C)CCCN(C(=O)c2coc(=O)c(Br)c2)C1,/,.,+,.,.
O=C(N/N=C/c1ccccc1)c1ccc(N2CCOCC2)c([N+](=O)[O-])c1,.,.,.,.,.
O=C(Nc1ccccc1)OCCCCCOC(=O)Nc1ccccc1,.,.,.,.,79
COc1ccc(N=Nc2ccc(O)c3ncccc23)cc1,.,40,.,.,.
COc1ccc(CN(CCN(C)C)c2ccccn2)cc1,.,.,.,.,.
CS(=O)(=O)N(CC(=O)NCC1CCCO1)c1cccc(Cl)c1 (configuration not stated),.,.,.,.,.
COc1ccccc1N1CCN(C(=O)CSc2nc(C)cc(=O)[nH]2)CC1,.,.,.,.,.
CCc1ccc(C(=O)NNc2ccc(Cl)cc2)cc1,.,.,.,.,/
CN(C)S(=O)(=O)c1ccc(Nc2ccc(-c3ccc4c(c3)OCCO4)nn2)cc1,.,.,/,.,69
N#Cc1c(C(F)(F)F)cc(-c2ccc(F)cc2)nc1SCC(=O)O,.,.,.,.,.
O=C(NN=C1CCN(Cc2ccccc2)CC1)c1cc2ccccc2cc1O,.,42,.,.,.
CN1CCN(c2cc(N3CCN(C(=O)c4ccco4)CC3)c3c4c(onc24)-c2ccccc2C3=O)CC1,.,34,.,.,.
Cc1cc(C)n(-c2ncnc3sc4c(c23)CCCC4)n1,.,.,.,.,.
COc1ccc([N+](=O)[O-])cc1NC(=O)CSc1nccc(C)n1,51,.,.,.,.
O=C(COC(=O)c1ccc(C(F)(F)F)cc1)Nc1cccc(S(=O)(=O)NC2=NCCCCC2)c1,/,.,/,.,/
CCN1C(=O)C(CC(=O)Nc2ccc(OC)cc2)N(CCN2CCOCC2)C1=S (configuration not stated),.,.,.,.,/
COc1ccc(C)cc1N=Nc1ccc(O)c2ncccc12,/,.,.,.,.
CCNC(=O)Nc1cc(S(=O)(=O)N2CCOCC2)ccc1N1CCCCC1,/,.,/,.,.
S=c1nc[nH]c2c1cnn2-c1ccccc1,.,.,+,.,.
Cc1ccc(NS(=O)(=O)c2cc(C(=O)Nc3cccc([N+](=O)[O-])c3)ccc2C)cc1,.,.,.,.,.
Cc1ccc(CNCc2cccnc2)cc1,.,.,.,.,.
Cc1cc(C=O)c(C)n1-c1sc2c(c1C(=O)O)CCCC2,.,.,.,.,.
C=C(NC(=O)C(=C)NC(=O)c1csc(C2=NC3c4csc(n4)C4NC(=O)c5csc(n5)C(C(C)(O)C(C)O)NC(=O)C5CSC(=N5)/C(=C/C)NC(=O)C(C(C)O)NC(=O)c5csc(n5)C3(CC2)NC(=O)C(C)NC(=O)C(=C)NC(=O)C(=C)NC(=O)C(C(C)C)NC2C=Cc3c(C(C)O)cc(nc3C2O)C(=O)OC4C)n1)C(N)=O (configuration not stated),/,.,/,.,.
O=S(=O)(c1ccccc1)c1cnn2c(C(F)(F)F)cc(-c3ccccc3)nc12,.,.,.,.,.
CC1Cc2ccccc2N1Cc1nc2cc(Cl)ccc2c(=O)[nH]1 (configuration not stated),72,.,.,.,.
SMILES,core dimer inh,NadD inh,Rce1 inh,TbMetRS inhib,Pemphigus Ab inh
COc1cc(/C=C(\C#N)c2nc3ccc(C)cc3[nH]2)c([N+](=O)[O-])cc1OC,.,.,.,.,.
O=C1C=CC(=O)N1c1ccc(OC(F)F)cc1,.,.,/,.,62
Cc1c(OCC(=O)N2C[C@H]3C[C@@H](C2)c2cccc(=O)n2C3)ccc2c3c(c(=O)oc12)CCC3,.,.,.,.,.
CCCC(C)C(=O)Nc1ccc2c(c1)OCCO2 (configuration not stated),.,.,.,.,.
C#CCOCCOCCOCCNc1nc(N2CCN(C(=O)CCCCCCCCCCNC(=O)[C@H]([C@@H](C)CC)n3cc(CCCCN=C(N)N)nn3)CC2)nc(N2CCN(C(=O)CCCCCCCCCCNC(=O)[C@@H]([C@H](C)O)n3cc(C)nn3)CC2)n1,.,40,/,.,/
Cc1ccc(NC(=O)CN2C(=O)S/C(=C\c3cc(Cl)c(OCC(=O)O)c(Cl)c3)C2=O)cc1,.,28,.,.,.
O=S(=O)(c1ccccc1F)N1CCN(Cc2nc3ccccc3[nH]2)CC1,.,.,.,.,.
COc1ccccc1NC(=O)c1ccc(SCC(=O)NCc2ccccc2Cl)c([N+](=O)[O-])c1,53,.,.,.,.
N#C/C(=C\c1cc([N+](=O)[O-])c(N2CCCCC2)cc1N1CCCCC1)c1nn(-c2ccccc2)c(N)c1C#N,.,42,.,.,.
C/C=C\C=C\C(=O)N1CC2(CC(c3cccc(NC(=O)COc4ccc(Cl)cc4)c3)=NO2)C[C@H]1C(N)=O (some centres not stated),47,.,.,.,.
O=C(O)c1ccc(-c2ccc(/C=C3\NC(=O)N(Cc4ccc(Cl)cc4)C3=O)o2)cc1Cl,/,.,.,.,80
O=S(=O)(c1ccc2ccccc2c1)N1CCOCC1,.,.,.,.,/
CC(=O)Nc1ccc(Nc2cc(C)nc3c(-c4ccccc4)c(C)nn23)cc1,.,.,.,.,.
O=C1N[C@H]2CC=C[C@H]2N(Cc2cccs2)c2ccccc21,/,.,/,.,.
Oc1ccc(/C=N/N(c2ccccc2)c2ccccc2)c(O)c1O,52,37,.,.,.
COc1ccc(C(=O)Nc2cccnc2Sc2ccc(Cl)cc2)cc1,.,.,.,.,80
Cc1nc2c(C(=O)N3CCN(C)CC3)cnn2c(C)c1Cc1ccc(Cl)cc1,.,.,+,.,.
O=C1CN(c2ccc(Cl)cc2)C(=O)CN1NC(=S)Nc1ccc(Cl)cc1,.,.,.,.,61
Cn1c(SCC(=O)O)nc2ccccc2c1=O,.,.,.,.,.
O=S(=O)(N=C1C=CC(=NS(=O)(=O)c2ccccc2)c2ccccc21)c1ccccc1,/,33,/,.,.
Cc1[nH]c2ccccc2c1/C=N/NC(=O)c1cccc(F)c1,.,.,.,.,.
CCCN(CCC)CCNC(=O)c1cc2c(-c3ccccc3F)nn(C)c2s1,.,.,+,.,.
CCC(=O)c1ccc(OCC(=O)OCC(=O)N2CCc3ccccc32)cc1,.,.,.,.,63
CC(C)NC(=O)c1ccc(N(Cc2ccccc2)S(C)(=O)=O)cc1,/,.,.,.,88
CCOc1cc(/C=C2/NC(=O)N(CC(=O)Nc3cccc(C)c3)C2=O)ccc1OCC(N)=O,.,.,.,.,50
SMILES,core dimer inh,NadD inh,Rce1 inh,TbMetRS inhib,Pemphigus Ab inh
COCCn1c(=N)c(C(=O)NCc2ccco2)cc2c(=O)n3ccccc3nc21,.,.,/,.,/
CCCCNc1c(-c2ccc(SC(C)CC)c(OC)c2)nc2ccc(Cl)cn12 (configuration not stated),/,.,/,.,.
Cc1ccc2nc3c(cc(C(=O)NCc4ccco4)c(=N)n3Cc3ccco3)c(=O)n2c1,70,.,.,.,.
O=C(COC(=O)C1CC(=O)N(Cc2ccco2)C1)c1ccc(OC(=O)c2ccco2)cc1 (configuration not stated),.,36,.,.,.
CC(C)NC(=O)C1CCN(Cc2cccc(Oc3ccccc3)c2)CC1,/,.,.,.,.
O=C(COc1ccccc1)Nc1cc(Cl)ccc1Cl,.,.,.,.,80

# Screens deposited in PubChem BioAssay by several laboratories.
